Measured values published in ChEMBL document CHEMBL1155877, “Design, synthesis, and biological evaluation of 14-substituted aromathecins as topoisomerase I inhibitors” (2008).
Activity calls are given as the source filed them. The rule behind the calls is not given here.

How the values were obtained:
[1] = target: T1, DNA topoisomerase 1 (Homo sapiens) (UniProt P11387); experiment: Inhibition of human recombinant topoisomerase 1 assessed as DNA cleavage relative to 1 uM camptothecin
T1 sequence (whole entry): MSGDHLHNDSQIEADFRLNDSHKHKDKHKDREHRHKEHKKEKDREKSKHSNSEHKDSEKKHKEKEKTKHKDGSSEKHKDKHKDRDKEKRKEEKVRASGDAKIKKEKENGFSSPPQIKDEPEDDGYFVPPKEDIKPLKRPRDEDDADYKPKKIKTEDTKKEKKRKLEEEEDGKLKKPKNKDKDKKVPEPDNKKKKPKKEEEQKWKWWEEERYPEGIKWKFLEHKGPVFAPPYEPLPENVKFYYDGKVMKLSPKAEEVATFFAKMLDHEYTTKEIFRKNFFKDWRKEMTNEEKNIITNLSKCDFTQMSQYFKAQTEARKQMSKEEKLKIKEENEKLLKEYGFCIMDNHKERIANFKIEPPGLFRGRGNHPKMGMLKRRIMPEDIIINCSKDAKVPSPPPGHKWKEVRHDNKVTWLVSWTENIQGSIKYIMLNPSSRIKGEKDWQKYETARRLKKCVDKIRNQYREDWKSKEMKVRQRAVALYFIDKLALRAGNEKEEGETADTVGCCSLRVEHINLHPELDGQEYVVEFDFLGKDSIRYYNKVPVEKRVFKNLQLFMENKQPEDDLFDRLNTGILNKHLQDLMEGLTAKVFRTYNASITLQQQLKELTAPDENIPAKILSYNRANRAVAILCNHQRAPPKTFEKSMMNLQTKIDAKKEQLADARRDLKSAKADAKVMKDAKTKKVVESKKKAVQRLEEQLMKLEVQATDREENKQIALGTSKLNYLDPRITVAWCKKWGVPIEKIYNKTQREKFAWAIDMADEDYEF
Outline: (§1)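 Baculovirus-expressed, purified human recombinant top1. Substrate is the 161 bp PvuII/HindIII fragment of pBluescript SK(-), 3'-end labeled at the HindIII site with [α-32P]-dGTP (about 50 000 dpm/reaction). Incubated with drug at 22 °C for 30 min. Products resolved on denaturing 16% polyacrylamide/7 M urea gels and imaged by phosphorimager. Tested at 0.1, 1, 10 and 100 µM.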

DU-145 = experiment: Antiproliferative activity against human DU145 cells; assay type: functional
Outline: (§2)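 NCI ~60 human tumor cell line screen. After an initial one-dose test, selected compounds run at five concentrations spanning 10^-8 to 10^-4 M. GI50 reported for selected lines from each subpanel.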

SN12C = experiment: Antiproliferative activity against human SN12C cells; assay type: functional; outline: as §2
MDA-MB-435 = experiment: Antiproliferative activity against human MDA-MB-435 cells; assay type: functional; outline: as §2
HOP-62 [2] = experiment: Antiproliferative activity against human HOP62 cells; assay type: functional; outline: as §2
UACC-62 = experiment: Antiproliferative activity against human UACC62 cells; assay type: functional; outline: as §2
SF-539 = experiment: Antiproliferative activity against human SF539 cells; assay type: functional; outline: as §2
HCT-116 = experiment: Antiproliferative activity against human HCT116 cells; assay type: functional; outline: as §2
OVCAR-3 = experiment: Antiproliferative activity against human OVCAR-3 cells; assay type: functional; outline: as §2
HOP-62 [3] = experiment: Growth inhibition of human HOP62 cells at 10 uM; assay type: functional; settings: pooled result: one value given for 8 cell lines, strains, targets or settings, read-out: GI
[4] = target: T1, DNA topoisomerase 1 (Homo sapiens); experiment: Induction of human recombinant topoisomerase 1-mediated DNA cleavage at 100 uM; outline: as §1

| inhibition [1] [%] | GI50 (DU-145) [µM] | GI50 (MDA-MB-435) [µM] | GI50 (HCT-116) [µM] | GI50 (OVCAR-3) [µM] | Activity [1] | Activity [4] | SMILES | GI50 (SN12C) [µM] | GI50 (HOP-62 [2]) [µM] | GI50 (UACC-62) [µM] | GI50 (SF-539) [µM] | inhibition of growth at 10 µM (HOP-62 [3]) [%] |
| --- | --- | --- | --- | --- | --- | --- | --- | --- | --- | --- | --- | --- |
| 50 | > 100 |  |  |  |  |  | O=c1c2ccccc2cc2n1Cc1cc3ccccc3nc1-2 [ROSETTACIN] | > 100 |  |  |  |  |
| 75 | 2.8 | > 100 | 3.6 | 6.3 |  |  | O=c1c2ccccc2cc2n1Cc1c-2nc2ccccc2c1CNCCO | 2.7 | 3.5 | 2.6 | 3.9 |  |
| 50 |  |  |  |  |  |  | O=c1c2ccccc2cc2n1Cc1c-2nc2ccccc2c1CN1CCOCC1 |  |  |  |  | 14 |
| 75 | > 100 | > 100 |  | > 100 |  |  | CN(C)Cc1c2c(nc3ccccc13)-c1cc3ccccc3c(=O)n1C2 | > 100 | > 100 | > 100 | > 100 |  |
|  |  |  |  |  |  |  | O=c1c2ccccc2cc2n1Cc1c-2nc2ccccc2c1CNCCCN1CCOCC1 |  |  |  |  | 25.5 |
|  | 13.2 | 1.7 | 1.6 | 6.3 | Active | Active | O=c1c2ccccc2cc2n1Cc1c-2nc2ccccc2c1CCCNCCO | 4.1 | 1.2 | 1.8 | 12.9 |  |
| 75 | 11.5 | > 100 | 13.2 | 17 |  |  | O=c1c2ccccc2cc2n1Cc1c-2nc2ccccc2c1Cn1ccnc1 | 21.5 | 10 | 3.4 | 4.7 |  |
| 75 | 4.9 | 2.1 | 1.9 |  |  |  | CN1CCN(Cc2c3c(nc4ccccc24)-c2cc4ccccc4c(=O)n2C3)CC1 | > 100 | > 100 | > 100 | 1.8 |  |
| 20 |  |  |  |  |  |  | O=c1c2cccc(CO)c2cc2n1Cc1cc3ccccc3nc1-2 |  |  |  |  |  |
| 50 | 20.3 | > 100 | 3.9 | 10.6 |  |  | O=c1c2ccccc2cc2n1Cc1c-2nc2ccccc2c1CCCN1CCOCC1 | 5.9 | 5 | 1.4 | 3.5 |  |
|  | > 0.01 | 0.79 | 0.1 | 0.5 | Active |  | COc1cc2c3c(n(CCCNCCO)c(=O)c2cc1OC)-c1cc2c(cc1C3=O)OCO2 [LMP-744] | > 0.01 | 0.02 | 0.03 | 0.04 |  |
| 20 | > 100 | > 100 |  | > 100 |  |  | COc1cc2cc3n(c(=O)c2cc1OC)Cc1cc2ccccc2nc1-3 [DIMETHOXYAROMATHECIN] | > 100 | > 100 | > 100 | > 100 |  |
| 20 | > 100 | > 100 | 43.4 | > 100 |  |  | O=c1c2ccccc2cc2n1Cc1c-2nc2ccccc2c1CCl | > 100 | 26.5 | > 100 | 7.4 |  |
| 75 |  |  |  |  |  |  | CN(C)CCCc1c2c(nc3ccccc13)-c1cc3ccccc3c(=O)n1C2 |  |  |  |  | 21.4 |
| 50 | 2.8 | 9.4 | 1.5 | 2.9 |  |  | NCc1c2c(nc3ccccc13)-c1cc3ccccc3c(=O)n1C2 | 2.9 | 9.8 | 11.7 | 4.9 |  |
| 50 | 37 | 96 | 35 |  |  |  | COc1cc2c3c(n(C)c(=O)c2cc1OC)-c1cc2c(cc1C3=O)OCO2 | 68 | 1.3 | 4.2 | 41 |  |
| 20 |  |  |  |  |  |  | NCCCc1c2c(nc3ccccc13)-c1cc3ccccc3c(=O)n1C2 |  |  |  |  |  |
| 75 | 7 | 10.3 | 9 | 5.5 |  |  | O=c1c2ccccc2cc2n1Cc1c-2nc2ccccc2c1CN1CC[C@H](O)C1 | 16.9 | 28.6 | 2.7 | 5.4 |  |
| 50 | 3.2 | 7 | 3.2 | 4.4 |  |  | O=c1c2ccccc2cc2n1Cc1c-2nc2ccccc2c1CNCCCn1ccnc1 | 3.5 | 4.7 | 6.4 | 3.8 |  |
| 75 | 3.3 | 4.2 | 1.6 | 5 |  |  | O=c1c2ccccc2cc2n1Cc1c-2nc2ccccc2c1CCCn1ccnc1 | 4.5 | 2 | 1.5 | 0.74 |  |

| SMILES | inhibition [1] [%] | GI50 (DU-145) [µM] | GI50 (MDA-MB-435) [µM] | GI50 (HCT-116) [µM] | GI50 (OVCAR-3) [µM] | Activity [1] | Activity [4] | GI50 (SN12C) [µM] | GI50 (HOP-62 [2]) [µM] | GI50 (UACC-62) [µM] | GI50 (SF-539) [µM] | inhibition of growth at 10 µM (HOP-62 [3]) [%] |
| --- | --- | --- | --- | --- | --- | --- | --- | --- | --- | --- | --- | --- |
| CC[C@@]1(O)C(=O)OCc2c1cc1n(c2=O)Cc2cc3ccccc3nc2-1 [CAMPTOTHECIN] |  | 0.01 | 0.04 | 0.03 |  |  |  | 0.02 | 0.01 | 0.01 | 0.01 |  |
